# Experimental data taken from ChEMBL document CHEMBL1145012, “New benzo[h][1,6]naphthyridine and azepino[3,2-c]quinoline derivatives as selective antagonists of 5-HT4 receptors: binding profile and pharmacological characterization” (J Med Chem, 2003).
# pIC50, pKi: −log10 of the molar value.
# Assays:
# [1] = target: 5-hydroxytryptamine receptor 4 (Cavia porcellus) (UniProt O70528); test: Ability to displace [3H]GR-113808 from 5-hydroxytryptamine 4 receptor at concentration of 10e-6 M in guinea pig
# Method in brief: (§1)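 Guinea pig striatal membranes (males, 220–224 g) in 50 mM HEPES pH 7.4, incubated in duplicate at 37 °C for 30 min with 0.6 nM [3H]GR 113808. Filtration on polyethylenimine-soaked GF/B filters. Nonspecific binding with 10 μM 5-HT. Screened as percent inhibition at 10⁻⁶ and 10⁻⁸ M; Ki derived for compounds giving over 40% inhibition at 10⁻⁸ M.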
# [2] = target: 5-hydroxytryptamine receptor 4 (Cavia porcellus) (UniProt O70528); test: Ability to displace [3H]GR-113808 from 5-hydroxytryptamine 4 receptor at concentration of 10e-8 M in guinea pig; method in brief: as §1
# [3] = tested on: Mus musculus; test: Antinociceptive activity in the mouse writhing test after intraperitoneal dose of 5 mg/kg; format: functional
# Method in brief: (§2)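 Male OF1 mice (20–24 g), groups of eight. Compounds in saline given ip (10 mL/kg) 15 min before ip 0.6% aqueous acetic acid (10 mL/kg). Stretches per animal counted over 10 min, starting 10 min after acid. Stretch defined as back arching, pelvic rotation and hind limb extension. Data are mean ± SEM; ANOVA then Fisher PLSD.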
# [4] = tested on: Mus musculus; test: Antinociceptive activity in the mouse writhing test before administration of the compound; format: functional; method in brief: as §2
# [5] = target: 5-hydroxytryptamine receptor 4 (Cavia porcellus, UniProt O70528); test: Ability to displace [3H]GR-113808 from 5-hydroxytryptamine 4 receptor; method in brief: as §1
# [6] = target: Beta-2 adrenergic receptor (Homo sapiens) (UniProt P07550); test: Ability to displace [3H]CGP-12177 from Beta-2 adrenergic receptor at concentration of 10e-7 M
# [7] = target: Sodium-dependent serotonin transporter (Homo sapiens) (UniProt P31645); test: Ability to recapture 5-HT by displace [3H]paroxetine at serotonin transporter at concentration of 10e-7 M
# [8] = target: Histamine H2 receptor (Rattus norvegicus) (UniProt P25102); test: Ability to displace [3H]tiotidine from histamine-H2 receptor at concentration of 10e-5 M
# [9] = target: Vasopressin V1b receptor (Rattus norvegicus, UniProt P48974); test: Ability to displace [3H]AVP from vasopressin V1 receptor
# [10] = tested on: Mus musculus; test: Compound was tested at subtoxic doses of 12.5-25-50 mg/kg in mice; Symptoms are Hypoactivity,relaxation,Passivity.; format: ADME, organism-based; details: in vivo
# [11] = target: 5-hydroxytryptamine receptor 4 (Mus musculus, UniProt P97288); test: Ability to displace [3H]GR-113808 from mouse 5-hydroxytryptamine 4 receptor in COS7 cells; format: cell-based, COS-7
# [12] = target: Beta-1 adrenergic receptor (Homo sapiens) (UniProt P08588); test: Ability to displace [3H]CGP-12177 from Beta-1 adrenergic receptor at concentration of 10e-7 M
# [13] = Ability to recaprure NAD using [3H]-nisoxatine at concentration of 10e-7 M
# [14] = target: D(1A) dopamine receptor (Mus musculus, UniProt Q61616); test: Ability to displace [3H]SCH-23390 from Dopamine receptor D1
# [15] = target: 5-hydroxytryptamine receptor 7 (Homo sapiens) (UniProt P34969); test: Ability to displace [125I]LSD […] from 5-hydroxytryptamine 7 receptor at concentration of 10e-6 M
# [16] = Lethal dose of the compound; format: ADME
# Method in brief: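 Male OF1 mice (20–24 g), in groups of four, received graded ip doses (12.5, 25, 50 mg/kg) in saline (10 mL/kg).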
# [17] = target: Histamine H1 receptor (Homo sapiens) (UniProt P35367); test: Ability to displace [3H]-mepyramine from histamine H1 receptor at concentration of 10e-5 M
# [18] = target: Sodium-dependent dopamine transporter (Rattus norvegicus) (UniProt P23977); test: Ability to recapture DA by displace [3H]GBR-12935 from dopamine transporter at concentration of 10e-5 M
# [19] = target: 5-hydroxytryptamine receptor 7 (Homo sapiens) (UniProt P34969); test: Ability to displace [125I]LSD […] from 5-hydroxytryptamine 7 receptor at concentration of 10e-8 M
# [20] = target: Beta-1 adrenergic receptor (Homo sapiens) (UniProt P08588); test: Ability to displace [3H]CGP-12177 from Beta-1 adrenergic receptor at concentration of 10e-5 M
# [21] = target: Histamine H2 receptor (Rattus norvegicus) (UniProt P25102); test: Ability to displace [3H]tiotidine from histamine-H2 receptor at concentration of 10e-7 M
# [22] = target: 5-hydroxytryptamine receptor 2B (Homo sapiens, UniProt P41595); test: Ability to displace [3H]5-HT from 5-hydroxytryptamine 2B receptor
# [23] = target: 5-hydroxytryptamine receptor 1A (Mus musculus, UniProt Q64264); test: Ability to displace [3H]8-OH-DPAT from 5-hydroxytryptamine 1A receptor
# [24] = target: Sodium-dependent dopamine transporter (Rattus norvegicus) (UniProt P23977); test: Ability to recapture DA by displace [3H]GBR-12935 from dopamine transporter at concentration of 10e-7 M
# [25] = target: 5-hydroxytryptamine receptor 6 (Homo sapiens) (UniProt P50406); test: Ability to displace [125I]LSD […] from 5-hydroxytryptamine 6 receptor at concentration of 10e-8 M
# [26] = target: 5-hydroxytryptamine receptor 6 (Homo sapiens) (UniProt P50406); test: Ability to displace [125I]LSD […] from 5-hydroxytryptamine 6 receptor at concentration of 10e-6 M
# [27] = Ability to recaprure NAD using [3H]nisoxetine at concentration of 10e-5 M
# [28] = tested on: Mus musculus; test: Antinociceptive activity in the mouse writhing test after intraperitoneal dose of 0.1 mg/kg; p<0.05.; format: functional; method in brief: as §2
# [29] = tested on: Mus musculus; test: Compound was tested at toxic doses of 12.5-25-50 mg/kg in mice; Convulsions.; format: ADME, organism-based; details: in vivo
# [30] = tested on: Mus musculus; test: Antinociceptive activity in the mouse writhing test after intraperitoneal dose of 1 mg/kg; p<0.01; format: functional; method in brief: as §2
# [31] = target: Beta-2 adrenergic receptor (Homo sapiens) (UniProt P07550); test: Ability to displace [3H]-CGP-12,177 from adrenergic Beta-2 adrenergic receptor at concentration of 10e-5 M
# [32] = target: Vasopressin V2 receptor (Sus scrofa, UniProt P32307); test: Ability to displace [3H]AVP from Vasopressin V2 receptor
# [33] = target: Sodium-dependent serotonin transporter (Homo sapiens) (UniProt P31645); test: Ability to recapture 5-HT by displacing [3H]paroxetine at serotonin transporter at concentration of 10e-5 M
# [34] = target: 5-hydroxytryptamine receptor 2A (Homo sapiens, UniProt P28223); test: Ability to displace [3H]-ketanserin from 5-hydroxytryptamine 2A receptor
# [35] = target: D(2) dopamine receptor (Homo sapiens, UniProt P14416); test: Ability to displace [3H]YM-0915 from Dopamine receptor D2
# [36] = tested on: Mus musculus; test: Antinociceptive activity in the mouse writhing test after intraperitoneal dose of 0.01 mg/kg; format: functional; method in brief: as §2
# [37] = target: 5-hydroxytryptamine receptor 2C (Homo sapiens, UniProt P28335); test: Ability to displace [3H]mesulergine from 5-hydroxytryptamine 2C receptor
# [38] = target: Histamine H1 receptor (Homo sapiens) (UniProt P35367); test: Ability to displace [3H]mepyramine from histamine H1 receptor at concentration of 10e-7 M
# [39] = tested on: Mus musculus; test: Compound was tested at subtoxic dose of 25 mg/kg in mice; Symptoms are hyperactivity, irritability, stereotypy.; format: ADME, organism-based; parameters: dose 25 mg/kg; details: in vivo
# [40] = tested on: Mus musculus; test: Antinociceptive activity in the mouse writhing test after intraperitoneal dose of 1 mg/kg; format: functional; method in brief: as §2
# [41] = tested on: Mus musculus; test: Antinociceptive activity in the mouse writhing test after intraperitoneal dose of 0.1 mg/kg; format: functional; method in brief: as §2
# [42] = tested on: Mus musculus; test: Antinociceptive activity in the mouse writhing test after intraperitoneal dose of 30 mg/kg; format: functional; method in brief: as §2
# 5-hydroxytryptamine receptor 4 (Cavia porcellus, UniProt O70528), sequence (O70528 whole entry): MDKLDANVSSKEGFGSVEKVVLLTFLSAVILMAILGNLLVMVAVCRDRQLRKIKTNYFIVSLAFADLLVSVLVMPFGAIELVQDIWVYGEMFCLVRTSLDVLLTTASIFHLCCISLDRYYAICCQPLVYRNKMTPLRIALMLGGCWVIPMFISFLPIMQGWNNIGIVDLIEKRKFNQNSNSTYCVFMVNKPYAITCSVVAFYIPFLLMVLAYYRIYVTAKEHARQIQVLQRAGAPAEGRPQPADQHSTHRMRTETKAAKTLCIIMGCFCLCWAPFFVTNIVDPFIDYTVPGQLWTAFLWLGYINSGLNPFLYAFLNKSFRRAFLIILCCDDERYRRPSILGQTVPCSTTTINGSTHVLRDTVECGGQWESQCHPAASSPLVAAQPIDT
# 5-hydroxytryptamine receptor 4 (Cavia porcellus), sequence (O70528 whole entry): as above
# Beta-1 adrenergic receptor (Homo sapiens), sequence (P08588 whole entry, looked up): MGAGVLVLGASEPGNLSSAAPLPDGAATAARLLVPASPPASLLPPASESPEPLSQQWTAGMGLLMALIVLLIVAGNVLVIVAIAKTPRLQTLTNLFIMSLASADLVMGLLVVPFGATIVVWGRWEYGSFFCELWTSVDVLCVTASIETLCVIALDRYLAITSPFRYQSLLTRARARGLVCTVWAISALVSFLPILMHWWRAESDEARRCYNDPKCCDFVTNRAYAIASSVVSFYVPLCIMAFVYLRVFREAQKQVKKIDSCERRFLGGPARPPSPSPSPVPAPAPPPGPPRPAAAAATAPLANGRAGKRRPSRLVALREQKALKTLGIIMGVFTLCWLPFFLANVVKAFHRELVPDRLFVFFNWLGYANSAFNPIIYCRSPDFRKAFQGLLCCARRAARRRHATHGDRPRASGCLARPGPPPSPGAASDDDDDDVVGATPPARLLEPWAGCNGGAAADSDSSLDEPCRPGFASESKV
# Histamine H2 receptor (Rattus norvegicus), sequence (P25102 whole entry): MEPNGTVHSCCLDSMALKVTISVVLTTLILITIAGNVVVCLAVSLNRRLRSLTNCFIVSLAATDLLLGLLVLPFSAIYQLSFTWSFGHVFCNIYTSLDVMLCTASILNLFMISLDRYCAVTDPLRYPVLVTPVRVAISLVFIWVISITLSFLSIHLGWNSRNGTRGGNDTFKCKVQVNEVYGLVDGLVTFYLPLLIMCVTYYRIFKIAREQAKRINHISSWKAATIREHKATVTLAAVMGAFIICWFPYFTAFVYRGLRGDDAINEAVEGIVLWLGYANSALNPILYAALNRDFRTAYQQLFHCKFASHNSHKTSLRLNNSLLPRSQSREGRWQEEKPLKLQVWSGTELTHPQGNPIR
# Histamine H1 receptor (Homo sapiens), sequence (P35367 whole entry): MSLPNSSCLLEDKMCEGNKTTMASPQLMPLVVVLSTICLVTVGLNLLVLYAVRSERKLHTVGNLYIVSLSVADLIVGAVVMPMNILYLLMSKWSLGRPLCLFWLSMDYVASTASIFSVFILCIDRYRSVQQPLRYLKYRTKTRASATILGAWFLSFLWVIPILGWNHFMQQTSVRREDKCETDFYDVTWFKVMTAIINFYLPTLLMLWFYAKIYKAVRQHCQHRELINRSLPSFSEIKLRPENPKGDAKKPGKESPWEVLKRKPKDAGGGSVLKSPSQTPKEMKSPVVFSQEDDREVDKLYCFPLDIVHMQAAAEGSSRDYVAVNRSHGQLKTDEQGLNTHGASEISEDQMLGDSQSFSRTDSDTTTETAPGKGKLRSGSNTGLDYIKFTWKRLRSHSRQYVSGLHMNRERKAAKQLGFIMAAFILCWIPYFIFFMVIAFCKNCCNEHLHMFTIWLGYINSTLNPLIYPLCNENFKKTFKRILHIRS
# Sodium-dependent serotonin transporter (Homo sapiens), sequence (P31645 whole entry, looked up): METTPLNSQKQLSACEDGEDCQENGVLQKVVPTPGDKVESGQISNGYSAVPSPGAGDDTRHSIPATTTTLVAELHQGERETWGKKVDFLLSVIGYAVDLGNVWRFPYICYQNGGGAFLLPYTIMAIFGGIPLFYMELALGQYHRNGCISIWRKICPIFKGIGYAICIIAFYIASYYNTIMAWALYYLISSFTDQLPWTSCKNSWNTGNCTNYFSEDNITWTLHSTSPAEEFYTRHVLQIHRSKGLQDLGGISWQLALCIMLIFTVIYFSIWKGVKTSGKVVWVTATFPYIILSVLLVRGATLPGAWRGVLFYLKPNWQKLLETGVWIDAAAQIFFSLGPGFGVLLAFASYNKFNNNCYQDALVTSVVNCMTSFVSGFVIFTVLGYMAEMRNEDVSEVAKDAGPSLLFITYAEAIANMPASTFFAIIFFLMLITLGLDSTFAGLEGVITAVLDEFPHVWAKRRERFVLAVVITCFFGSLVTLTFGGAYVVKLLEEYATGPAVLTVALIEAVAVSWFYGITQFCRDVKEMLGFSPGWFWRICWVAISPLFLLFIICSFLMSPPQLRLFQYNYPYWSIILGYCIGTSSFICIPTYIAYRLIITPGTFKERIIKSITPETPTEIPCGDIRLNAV
# 5-hydroxytryptamine receptor 7 (Homo sapiens), sequence (P34969 whole entry): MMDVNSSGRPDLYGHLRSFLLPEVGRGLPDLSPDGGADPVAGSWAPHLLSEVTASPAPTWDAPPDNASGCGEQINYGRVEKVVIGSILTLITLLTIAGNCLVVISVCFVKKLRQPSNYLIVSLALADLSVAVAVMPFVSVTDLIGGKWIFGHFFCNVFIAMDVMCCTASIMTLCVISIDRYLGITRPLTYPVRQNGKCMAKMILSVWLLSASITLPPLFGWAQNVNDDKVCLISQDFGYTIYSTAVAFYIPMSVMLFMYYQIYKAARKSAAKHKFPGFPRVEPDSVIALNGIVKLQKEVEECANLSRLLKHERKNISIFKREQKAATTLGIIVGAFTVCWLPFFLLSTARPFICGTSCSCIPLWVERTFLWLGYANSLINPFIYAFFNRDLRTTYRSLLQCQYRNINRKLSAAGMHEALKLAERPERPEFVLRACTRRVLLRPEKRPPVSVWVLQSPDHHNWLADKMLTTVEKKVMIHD
# Beta-2 adrenergic receptor (Homo sapiens), sequence (P07550 whole entry, looked up): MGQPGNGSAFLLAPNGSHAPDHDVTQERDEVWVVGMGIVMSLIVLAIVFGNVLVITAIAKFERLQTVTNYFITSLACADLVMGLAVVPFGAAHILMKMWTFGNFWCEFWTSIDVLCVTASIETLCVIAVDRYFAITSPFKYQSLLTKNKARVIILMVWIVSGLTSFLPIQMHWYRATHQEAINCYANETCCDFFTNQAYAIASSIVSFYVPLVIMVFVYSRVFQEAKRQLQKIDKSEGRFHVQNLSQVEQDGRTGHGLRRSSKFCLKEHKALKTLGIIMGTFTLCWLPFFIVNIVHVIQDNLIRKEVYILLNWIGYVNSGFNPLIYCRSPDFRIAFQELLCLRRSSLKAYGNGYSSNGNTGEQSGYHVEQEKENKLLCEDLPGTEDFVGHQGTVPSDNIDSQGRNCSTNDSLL
# 5-hydroxytryptamine receptor 6 (Homo sapiens), sequence (P50406 whole entry): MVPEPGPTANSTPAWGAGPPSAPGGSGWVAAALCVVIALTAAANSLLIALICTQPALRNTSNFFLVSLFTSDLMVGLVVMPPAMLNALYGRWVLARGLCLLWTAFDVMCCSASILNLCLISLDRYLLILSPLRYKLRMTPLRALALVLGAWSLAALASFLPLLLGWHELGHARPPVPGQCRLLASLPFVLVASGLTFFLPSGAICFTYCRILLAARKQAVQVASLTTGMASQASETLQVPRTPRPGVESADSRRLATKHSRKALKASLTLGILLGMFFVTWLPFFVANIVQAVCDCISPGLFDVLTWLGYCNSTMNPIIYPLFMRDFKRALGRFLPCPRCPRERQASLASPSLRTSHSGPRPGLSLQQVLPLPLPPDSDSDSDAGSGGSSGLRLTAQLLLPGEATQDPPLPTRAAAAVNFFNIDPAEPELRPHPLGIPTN
# Sodium-dependent dopamine transporter (Rattus norvegicus), sequence (P23977 whole entry): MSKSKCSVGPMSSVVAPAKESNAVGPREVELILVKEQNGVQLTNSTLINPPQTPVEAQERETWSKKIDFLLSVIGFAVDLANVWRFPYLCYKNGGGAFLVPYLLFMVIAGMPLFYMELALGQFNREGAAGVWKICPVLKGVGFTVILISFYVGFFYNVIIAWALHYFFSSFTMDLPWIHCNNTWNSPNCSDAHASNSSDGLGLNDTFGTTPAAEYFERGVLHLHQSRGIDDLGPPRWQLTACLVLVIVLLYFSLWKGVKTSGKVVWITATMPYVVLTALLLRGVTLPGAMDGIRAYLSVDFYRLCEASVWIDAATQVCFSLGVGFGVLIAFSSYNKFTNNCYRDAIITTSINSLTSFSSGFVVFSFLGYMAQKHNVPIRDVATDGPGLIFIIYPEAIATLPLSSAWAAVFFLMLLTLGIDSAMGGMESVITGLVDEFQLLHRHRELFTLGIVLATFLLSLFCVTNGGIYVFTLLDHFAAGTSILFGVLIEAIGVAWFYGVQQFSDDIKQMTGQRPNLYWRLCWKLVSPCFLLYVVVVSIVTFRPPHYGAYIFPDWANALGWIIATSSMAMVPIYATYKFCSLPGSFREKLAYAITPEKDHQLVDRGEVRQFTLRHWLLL
# 5-hydroxytryptamine receptor 2B, sequence (P41595 whole entry): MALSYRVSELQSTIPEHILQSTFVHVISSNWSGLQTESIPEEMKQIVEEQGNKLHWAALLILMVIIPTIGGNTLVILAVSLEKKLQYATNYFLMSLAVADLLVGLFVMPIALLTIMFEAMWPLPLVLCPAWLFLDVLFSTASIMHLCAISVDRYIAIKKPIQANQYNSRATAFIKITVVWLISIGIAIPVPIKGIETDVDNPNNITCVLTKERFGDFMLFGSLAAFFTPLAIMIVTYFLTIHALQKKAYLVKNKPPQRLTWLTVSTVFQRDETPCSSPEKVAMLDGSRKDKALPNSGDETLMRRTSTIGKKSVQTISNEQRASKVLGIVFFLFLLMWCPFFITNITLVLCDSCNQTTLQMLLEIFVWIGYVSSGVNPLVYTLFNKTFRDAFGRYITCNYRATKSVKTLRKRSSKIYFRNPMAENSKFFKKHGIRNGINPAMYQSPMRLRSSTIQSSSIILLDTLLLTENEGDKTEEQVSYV
compound,measurement,setting,value
CCCCN1CCC(COc2nc3ccc(Cl)cc3c3c2CCCCN3)CC1,inhibition,[1],92%
same,inhibition,[2],0%
CCCCCN1CCC(COc2nc3ccccc3c3c2CCCCN3)CC1,inhibition,[1],100%
same,inhibition,[2],0%
CN1C(C(=O)Nc2ccccn2)=C(O)c2ccccc2S1(=O)=O [PIROXICAM],Stretches,[3],2.4
same,Stretches,[4],24.6
CCCCN1CCC(COc2nc3ccccc3c3c2CCCN3)CC1,pKi,[5],8.00
same,inhibition,[1],100%
same,inhibition,[2],77%
CCCN1CCC(COc2nc3ccc(Cl)cc3c3c2CCCN3)CC1,inhibition,[1],100%
same,inhibition,[2],0%
C#CCN1CCC(COc2nc3ccccc3c3c2CCCN3)CC1,inhibition,[1],100%
same,inhibition,[2],15%
CCCN1CCC(COc2nc3ccccc3c3c2CCCN3)CC1,pKi,[5],8.54
same,inhibition,[1],100%
same,inhibition,[6],0%
same,inhibition,[7],0%
same,inhibition,[8],75%
same,pIC50,[9],5.49
same,Symptoms,[10],Active
same,pIC50,[11],9.25
same,inhibition,[12],0%
same,inhibition,[13],17%
same,pIC50,[14],< 4.00
same,inhibition,[2],70%
same,inhibition,[15],36%
same,LD50,[16],37.5 mg/kg
same,inhibition,[17],91%
same,inhibition,[18],61%
same,inhibition,[19],20%
same,inhibition,[20],39%
same,inhibition,[21],0%
same,pIC50,[22],6.70
same,pIC50,[23],5.04
same,inhibition,[24],13%
same,inhibition,[25],0%
same,inhibition,[26],12%
same,inhibition,[27],23%
same,Stretches,[28],13.8
same,Symptoms,[29],Active
same,Stretches,[30],12.5
same,inhibition,[31],70%
same,pIC50,[32],4.96
same,Stretches,[4],24.6
same,inhibition,[33],79%
same,pIC50,[34],5.30
same,pIC50,[35],5.47
same,Stretches,[36],19
same,pIC50,[37],5.47
same,inhibition,[38],0%
CCCCCN1CCC(COc2nc3ccccc3c3c2CCCN3)CC1,pKi,[5],7.90
same,inhibition,[1],100%
same,inhibition,[2],51%
CCCCN1CCC(COc2nc3ccc(Cl)cc3c3c2CCCN3)CC1,inhibition,[1],100%
same,inhibition,[2],2%
COC(=O)C(c1ccccc1)C1CCCCN1 (centres undefined) [METHYLPHENIDATE],Symptoms,[39],"Hyperactivity, irritability, stereotypy"
CCCN1CCC(COc2nc3cc(Cl)ccc3c3c2CCCCN3)CC1,inhibition,[1],98%
same,inhibition,[2],0%
C=CCN1CCC(COc2nc3ccccc3c3c2CCCN3)CC1,inhibition,[1],100%
same,inhibition,[2],31%
COc1[nH]c2ccc(F)cc2c1C(=O)OCC1CCN(CCNS(C)(=O)=O)CC1,Stretches,[4],20
same,Stretches,[40],11.2
same,Stretches,[41],11.5
same,Stretches,[36],16.5
CCCCN1CCC(COc2nc3ccccc3c3c2CCCCN3)CC1,pKi,[5],7.79
same,inhibition,[1],100%
same,inhibition,[2],44%
c1ccc2c3c(c(OCC4CCNCC4)nc2c1)CCCN3,inhibition,[1],96%
same,inhibition,[2],24%
CCCN1CCC(COc2nc3ccc(Cl)cc3c3c2CCCCN3)CC1,inhibition,[1],91%
same,inhibition,[2],5%
CCCN1CCC(COc2nc3ccccc3c3c2CCCCN3)CC1,pKi,[5],7.90
same,inhibition,[1],100%
same,inhibition,[2],55%
CN1CCC(COc2nc3ccccc3c3c2CCCN3)CC1,pKi,[5],7.10
same,inhibition,[1],100%
same,inhibition,[2],52%
CCN1CCC(COc2nc3ccccc3c3c2CCCCN3)CC1,pKi,[5],7.97
same,inhibition,[1],100%
same,inhibition,[2],51%
Cn1cc(C(=O)OCC2CCN(CCNS(C)(=O)=O)CC2)c2ccccc21,Stretches,[4],21.8
same,Stretches,[40],12.3
same,Stretches,[41],12.8
same,Stretches,[36],18.2
CC(=O)Oc1ccccc1C(=O)O [ASPIRIN],Stretches,[42],8.7
same,Stretches,[4],25.8
CCN1CCC(COc2nc3ccccc3c3c2CCCN3)CC1,pKi,[5],7.88
same,inhibition,[1],100%
same,inhibition,[2],55%
